pEC50, pKi: −log10 of the molar value.
Legend:
[1] = test system: Human immunodeficiency virus 1; assay: Antiviral activity against HIV1 with reverse transcriptase K103N mutation in MT4 cells assessed as inhibition of viral induced cytopathic effect by MTT method; format: functional, organism-based; details: Human immunodeficiency virus 1, MT4
Summary of the method: (§1)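 MT-4 cells infected with the HIV-1 NNRTI-resistant mutant strain. Viable cells scored at day 5 post-infection by the MTT tetrazolium colorimetric method. […] Values are means ± SD from at least two experiments.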

[2] = test system: Human immunodeficiency virus 1; assay: Antiviral activity against HIV1 with reverse transcriptase Y181C mutation in MT4 cells assessed as inhibition of viral induced cytopathic effect by MTT method; format: functional, organism-based; details: Human immunodeficiency virus 1, MT4; summary of the method: as §1
[3] = test system: Human immunodeficiency virus 1; assay: Antiviral activity against HIV1 with reverse transcriptase Y188L mutation in MT4 cells assessed as inhibition of viral induced cytopathic effect by MTT method; format: functional, organism-based; details: Human immunodeficiency virus 1, MT4
Summary of the method: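 MT-4 cells infected with the HIV-1 NNRTI-resistant mutant strain. Viable cells scored at day 5 post-infection by the MTT tetrazolium colorimetric method. Values are means ± SD from at least two experiments.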

[4] = Cytotoxicity against MT4 cells after 4 days by MTT method; format: cell-based; details: human
Summary of the method: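 Mock-infected (noninfected) MT-4 cells, run in parallel with the antiviral test. Viable cells read by the MTT tetrazolium colorimetric method. […] Means ± SD from at least two experiments. The top concentration was limited where compounds precipitated in the culture medium.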

[5] = test system: Human immunodeficiency virus 1; assay: Antiviral activity against HIV1 NL43 in MT4 cells assessed as inhibition of viral induced cytopathic effect after 4 days by MTT method; format: functional, organism-based
[6] = Selectivity index, ratio of CC50 for MT4 cells to EC50 for HIV1 NL43 infected MT4 cells; format: functional
[7] = test system: Human immunodeficiency virus 1; assay: Antiviral activity against HIV1 with reverse transcriptase IRLL98 mutation in MT4 cells assessed as inhibition of viral induced cytopathic effect by MTT method; format: functional, organism-based
[8] = biological target: Human immunodeficiency virus type 1 reverse transcriptase (Human immunodeficiency virus 1, UniProt Q72547); assay: Inhibition of wild type HIV1 3B reverse transcriptase
[9] = biological target: Human immunodeficiency virus type 1 reverse transcriptase (Human immunodeficiency virus 1, UniProt Q72547, K103N); assay: Inhibition of HIV1 reverse transcriptase K103N mutant
[10] = biological target: Human immunodeficiency virus type 1 reverse transcriptase (Human immunodeficiency virus 1, UniProt Q72547, L100I); assay: Inhibition of HIV1 reverse transcriptase L100I mutant
[11] = biological target: Human immunodeficiency virus type 1 reverse transcriptase (Human immunodeficiency virus 1, UniProt Q72547, V106A); assay: Inhibition of HIV1 reverse transcriptase V106A mutant
[12] = biological target: Human immunodeficiency virus type 1 reverse transcriptase (Human immunodeficiency virus 1, UniProt Q72547, V179D); assay: Inhibition of HIV1 reverse transcriptase V179D mutant
[13] = Inhibition of HIV1 reverse transcriptase Y1811 mutant; parameters: species or system Human immunodeficiency virus 1
Summary of the method: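 Recombinant HIV-1 RT Y181I mutant, purified to >95%, 10 min preincubation with inhibitor. Radioactive nucleotide incorporation into poly(rA)/oligo(dT) 10:1 was followed at varied nucleotide substrate levels, sampling every 2 min for initial velocities. Inhibitor spanned 0.2–5 Ki. Ki came from Lineweaver-Burk and Dixon plots. Means ± SD of at least three experiments.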

[14] = biological target: Human immunodeficiency virus type 1 reverse transcriptase (Human immunodeficiency virus 1, UniProt Q72547, Y188L); assay: Inhibition of HIV1 reverse transcriptase Y188L mutant
[15] = Resistance index, Ratio of EC50 for drug-resistant HIV1 with RT K103N mutation in MT4 cells to EC50 for HIV1 NL43 in MT4 cells
[16] = Resistance index, Ratio of EC50 for drug-resistant HIV1 with RT Y181C mutation in MT4 cells to EC50 for HIV1 NL43 in MT4 cells
[17] = Resistance index, Ratio of EC50 for drug-resistant HIV1 with RT Y188L mutation in MT4 cells to EC50 for HIV1 NL43 in MT4 cells
[18] = Resistance index, Ratio of EC50 for drug-resistant HIV1 with RT IRLL98 mutation in MT4 cells to EC50 for HIV1 NL43 in MT4 cells
[19] = test system: Human immunodeficiency virus 1; assay: Resistance index, ratio of Ki for HIV1 reverse transcriptase Y181I mutant to Ki for wild type HIV1 3B reverse transcriptase
Summary of the method: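 Initial velocities came from radioactive nucleotide incorporation into poly(rA)/oligo(dT) 10:1, sampled every 2 min. Inhibitor spanned 0.2–5 Ki, with Lineweaver-Burk and Dixon plots. Fold-resistance is Ki mutant / Ki wild type.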

[20] = test system: Human immunodeficiency virus 1; assay: Antiviral activity against HIV1 NL43 in MT4 cells assessed as inhibition of viral induced cytopathic effect after 5 days by MTT method; details: Human immunodeficiency virus 1, NL43, MT4, 120 h
[21] = Human immunodeficiency virus 1, MT4

## Cc1c(C(C)c2c(F)cccc2F)nc(N2CCSCC2)[nH]c1=O (stereo unspecified)
[1]
  pEC50: 5.91
[2]
  pEC50: 7.52
[3]
  pEC50: 6.07
[4]
  CC50 at 96 h: > 71000 nM
[5]
  pEC50: 8.52
[6]
  Ratio CC50/EC50: >23667
[7]; mt4
  pEC50: 7.22
[8]
  pKi: 7.22
[9]
  pKi: 5.00
[10]
  pKi: 5.30
[11]
  pKi: 7.52
[12]
  pKi: 7.70
[13]
  pKi: < 4.70
[14]
  pKi: 5.40
[15]
  Ratio EC50: 413
[16]
  Ratio EC50: 10
[17]
  Ratio EC50: 287
[18]
  Ratio EC50: 20

## CCc1c(C(C)c2c(F)cccc2F)nc(N(C)C)[nH]c1=O (stereo unspecified)
[1]
  pEC50: 6.60
[2]
  pEC50: 7.00
[3]
  pEC50: 6.26
[4]
  CC50 at 96 h: > 81000 nM
[6]
  Ratio CC50/EC50: >40500
[7]; [21]
  pEC50: 6.06
[8]
  pKi: 7.30
[9]
  pKi: 5.70
[10]
  pKi: 5.40
[11]
  pKi: 7.22
[12]
  pKi: 7.52
[13]
  pKi: 5.30
[14]
  pKi: 5.00
[19]
  Ratio Ki: 100
[15]
  Ratio EC50: 125
[16]
  Ratio EC50: 50
[17]
  Ratio EC50: 275
[18]
  Ratio EC50: 440
[20]
  pEC50: 8.70

## CCN(C)c1nc(C(C)c2c(F)cccc2F)c(C)c(=O)[nH]1 (stereo unspecified)
[1]
  pEC50: 7.70
[2]
  pEC50: 8.70
[3]
  pEC50: 7.52
[4]
  CC50 at 96 h: 81000 nM
[6]
  Ratio CC50/EC50: 270000
[7]; [21]
  pEC50: 8.52
[8]
  pKi: 7.40
[9]
  pKi: 6.30
[10]
  pKi: 5.60
[11]
  pKi: 7.70
[12]
  pKi: 7.70
[13]
  pKi: 5.00
[14]
  pKi: 5.40
[19]
  Ratio Ki: 250
[15]
  Ratio EC50: 67
[16]
  Ratio EC50: 7
[17]
  Ratio EC50: 100
[18]
  Ratio EC50: 10
[20]
  pEC50: 9.52

Source: ChEMBL document CHEMBL1137561 (J Med Chem, 2007)
